In ChEMBL document CHEMBL2176879, “Identification of HIV-1 inhibitors targeting the nucleocapsid protein” (J Med Chem, 2012):
pEC50, pKi: −log10 of the molar value. Active and inactive are the calls of the source.

Key:
[1] = tested on: Human immunodeficiency virus 1; experiment: Binding affinity to HIV1 NL4-3 N-terminal GST-tagged nucleocapsid protein expressed in Escherichia coli BL21DE3 by resonant waveguide grating-based SRU BIND assay
In short: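 GST-p2-NC (NL4-3, E. coli BL21DE3(pLysS), GSH-purified) immobilized at 5 μM on aldehyde-activated optical biosensor; compounds added at 25 μM in PBS, 1 % DMSO; peak wavelength shift followed over time at room temperature; stoichiometry from expected PWV using ligand/receptor MW ratio and target activity.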

[2] = Inhibition of HIV1 NL4-3 N-terminal GST-tagged nucleocapsid protein interaction to FAM-labeled SL-2 DNA expressed in Escherichia coli BL21DE3 by fluorescence polarisation assay; design: species or system Human immunodeficiency virus 1
[3] = tested on: Human immunodeficiency virus 1; experiment: Binding affinity to HIV1 Gag protein assessed as change in melting temperature using SYPRO orange by differential scanning fluorimetry analysis
In short: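 5 μM GST-Gag incubated with 5X SYPRO Orange and 5 μM compound in 5 mM HEPES pH 7.5, 150 mM NaCl; heated 35–94 °C at 1 °C/min. Tm from Boltzmann sigmoid fit; ΔTm of 2 °C taken as hit threshold.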

[4] = tested on: Human immunodeficiency virus 1; experiment: Displacement of FAM-labeled SL-2 from HIV1 NL4-3 N-terminal GST-tagged nucleocapsid protein-FAM-labeled SL-2 complex expressed in Escherichia coli BL21DE3 by EMSA analysis
In short: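 Pre-formed complex of GST-p2-NC with fluorescein-labeled SL-2 DNA (15 μM protein, 0.5 μM DNA in PBS, 10 nM ZnCl2) incubated with compound, resolved by native PAGE; free/bound probe quantified by fluorescence gel scanning.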

SUP-T1 [5] = experiment: Cytotoxicity against human SupT1 cells at 0.1 uM after 7 days by Trypan Blue dye exclusion analysis; format: cell-based; conditions: sup-t1, 168 h
In short: (§1)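 SupT1 T cells in RPMI1640 with 10 % FBS, 2 mM L-glutamine, 0.1 mM NEAA, 1 mM sodium pyruvate, penicillin/streptomycin, at 37 °C and 5 % CO2. Compounds were dissolved in DMSO and incubated with the cells for several days. Viability was read as dead vs. viable cells by Trypan Blue dye exclusion, counted under a microscope.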

SUP-T1 [6] = experiment: Cytotoxicity against human SupT1 cells at 10 uM after 7 days by Trypan Blue dye exclusion analysis; format: cell-based; conditions: sup-t1, 168 h
SUP-T1 [7] = experiment: Cytotoxicity against human SupT1 cells at 1 uM by Trypan Blue dye exclusion analysis; format: cell-based; conditions: sup-t1, 1 µM; in short: as §1
[8] = tested on: Human immunodeficiency virus 1; experiment: Antiviral activity against HIV1 LAI infected in human CD4+ T cells assessed as reduction of p24 positive T cells at 200 nM treated 3 days before infection measured after 9 days by flow cytometry analysis; format: functional; conditions: Human immunodeficiency virus 1, LAI, T-cell
SUP-T1 [9] = experiment: Cytotoxicity against human SupT1 cells at 30 uM after 6 days by Trypan Blue dye exclusion analysis; format: cell-based; conditions: sup-t1, 144 h; in short: as §1
SUP-T1 [10] = experiment: Cytotoxicity against human SupT1 cells at 0.1 to 1 uM after 7 days by Trypan Blue dye exclusion analysis; format: cell-based; conditions: sup-t1, 168 h
[11] = tested on: Human immunodeficiency virus 1; experiment: Antiviral activity against HIV1 NL4-3 infected in human HeLa cells assessed as drecrease of p24 antigen level after 2 days by CFAR; format: functional, organism-based; conditions: Human immunodeficiency virus 1, NL4-3, HeLa, 48 h
In short: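 2×10^5 HeLa cells in Opti-MEM given increasing compound concentrations (1 % DMSO controls); after 2 days transiently transfected with 1 μg pNL4-3 plasmid by lipofection. Virus production quantified as p24, expressed relative to DMSO controls; three independent transfections, mean ± s.d.; EC50 derived.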

SMILES	Activity [1]	pKi [2]	ΔTm [3] [°C]	Activity [4]	Activity (SUP-T1 [5]) [%]	Activity (SUP-T1 [6]) [%]	Activity (SUP-T1 [7]) [%]	inhibition at 0.2 µM [8] [%]	Activity (SUP-T1 [9]) [%]	Activity (SUP-T1 [10]) [%]	pEC50 [11]
O=C1ON=C(c2ccccc2)/C1=C/c1ccc2c(c1)OCO2	Active	7.70	6.3	Active	0	> 90	> 70	33	–	–	–
O=C1NC(=S)S/C1=C\c1cc([N+](=O)[O-])ccc1Sc1ccc(C(F)(F)F)cn1	Active	7.14	2.4	Active	0	> 90	> 70	0	–	–	–
C/C(=C\c1ccc2c(c1)OCO2)[N+](=O)[O-]	Active	7.66	3.4	Active	0	> 90	> 70	18	–	–	–
COc1cccc(/C=C2\SC(=S)C(N)C2=O)c1OC (configuration not stated)	Active	7.74	4.8	Active	0	–	–	43	> 70	< 3	5.46
CCOc1ccc(/C=C(\C)[N+](=O)[O-])cc1OC	Active	7.85	2.2	Active	0	> 90	–	50	–	< 3	6.49
